Consider 34 compounds from ChEMBL document CHEMBL3856289, “Discovery of ONO-7300243 from a Novel Class of Lysophosphatidic Acid Receptor 1 Antagonists: From Hit to Lead” (ACS Med Chem Lett, 2016).

Data set [1] addresses T1, Lysophosphatidic acid receptor 1 (Homo sapiens, UniProt Q92633). The data set is described as follows: Antagonist activity at human LPA1 receptor expressed in CHO cells assessed as reduction in LPA-induced intracellular Ca2+ concentration pretreated with compound followed by LPA addition by fluorescence assay. It is filed as functional, cell-based. An outline of the steps: (§1)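 IC50s came from nonlinear regression of 5-point concentration–response curves, reported with 95% confidence intervals.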

Data set [2] concerns the target Lysophosphatidic acid receptor 2 (Homo sapiens, UniProt Q9HBW0). The data set can be described thus: Inhibition of LPA2 (unknown origin). An outline of the steps:
as §1

For data set [3], the target named is T2, Lysophosphatidic acid receptor 3 (Homo sapiens, UniProt Q9UBY5).
T2 sequence (Q9UBY5 whole entry): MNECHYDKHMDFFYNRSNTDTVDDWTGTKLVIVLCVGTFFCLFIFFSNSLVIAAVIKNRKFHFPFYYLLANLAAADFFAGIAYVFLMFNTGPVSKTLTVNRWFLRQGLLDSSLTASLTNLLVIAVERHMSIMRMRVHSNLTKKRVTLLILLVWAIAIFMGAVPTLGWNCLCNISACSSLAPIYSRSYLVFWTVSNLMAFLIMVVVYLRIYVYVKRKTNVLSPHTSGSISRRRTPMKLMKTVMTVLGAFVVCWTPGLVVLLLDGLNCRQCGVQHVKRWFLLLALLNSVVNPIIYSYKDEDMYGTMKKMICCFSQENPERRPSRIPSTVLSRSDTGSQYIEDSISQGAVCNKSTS
The data set can be described thus: Inhibition of LPA3 (unknown origin). An outline of the steps: as §1

Data set [4] has as its system Rattus norvegicus. The data set can be described thus: Inhibition of LPA-induced increase of intraurethral pressure in anesthetized rat at 10 mg/kg, id administered at 0 mins followed by LPA challenge at 0, 5, 15, 30 and 60 mins. It is filed as functional. The settings on record: Urethra. An outline of the steps:
(§2)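 Anesthetized rats received compound in 0.5% methylcellulose intraduodenally at 0 min. LPA (300 μg/kg) was given i.v. before dosing and at 5, 15, 30 and 60 min. The read-out is the maximal inhibition rate of the LPA-evoked intraurethral pressure rise.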

Data set [5] in a line: Solubility of the compound in buffer at pH 6.8. It is filed as physicochemical.
Data set [6] in a line: Half life in human liver microsomes at 0.5 mg/ml. It is filed as ADME. The procedure, abridged:
(§3)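 Liver microsomes were used at 0.5 mg/mL with NADPH. Half-life is reported in min.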
(Liver microsomes are a subcellular fraction often used to study metabolism.)

Data set [7] can be described thus: Half life in rat liver microsomes at 0.5 mg/ml. It is filed as ADME. An outline of the steps:
as §3

Data set [8] addresses T1, Lysophosphatidic acid receptor 1. The data set can be described thus: Antagonist activity at human LPA1 receptor expressed in CHO cells assessed as reduction in LPA-induced intracellular Ca2+ concentration at 1 uM pretreated with compound followed by LPA addition by fluorescence assay. It is filed as functional, cell-based.
Data set [9] is described as follows: Apparent permeability in human Caco2 cells. It is filed as ADME, cell-based. The settings on record: Caco-2. (In general: Caco-2 monolayers are a common model of the intestinal barrier.)
The test system of data set [10] is Rattus norvegicus. The data set is described as follows: Reduction in intraurethral pressure in conscious rat at 1 mg/kg, po measured after 60 mins. Conditions: 30 mg/kg, in the assay text read “30 mg/kg” for “1 mg/kg”. It is filed as functional, organism-based. The procedure, abridged:
(§4)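 Conscious rats were dosed orally at 0 min with no LPA stimulation. Intraurethral pressure and mean blood pressure were recorded continuously for 60 min and averaged over 10-min intervals. Comparison was against vehicle.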

For data set [11], the system named is Rattus norvegicus. The data set can be described thus: Toxicity in conscious rat assessed as reduction in mean blood pressure at 1 mg/kg, po measured after 60 mins. It is filed as organism-based. Conditions: in vivo, 1 h. An outline of the steps:
as §4

Data set [12] concerns Rattus norvegicus. The data set is described as follows: Inhibition of LPA-induced increase of intraurethral pressure in anesthetized rat at 3 mg/kg, id administered at 0 mins followed by LPA challenge at 0, 5, 15, 30 and 60 mins. It is filed as functional. The settings on record: Urethra. An outline of the steps: as §2
The test system of data set [13] is Rattus norvegicus. The data set can be described thus: Inhibition of LPA-induced increase of intraurethral pressure in po dosed rat administered 60 mins prior to LPA addition. It is filed as functional. The settings on record: Urethra. The procedure, abridged: (§5)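 Conscious rats were dosed orally. After 60 min, LPA (300 μg/kg) was injected i.v. and intraurethral pressure was recorded under short-term anesthesia. ID50 was taken from the dose–response.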

For data set [14], the system named is Rattus norvegicus. The data set is described as follows: Inhibition of LPA-induced increase of intraurethral pressure in rat at 10 mg/kg, po administered 60 mins prior to LPA addition. It is filed as functional, organism-based. Conditions: Urethra. An outline of the steps: as §5
For data set [15], the system named is Rattus norvegicus. The data set can be described thus: Inhibition of LPA-induced increase of intraurethral pressure in rat at 30 mg/kg, po administered 60 mins prior to LPA addition. It is filed as functional, organism-based. Conditions: Urethra. The procedure, abridged: as §5
The test system of data set [16] is Rattus norvegicus. The data set can be described thus: In vivo antagonist activity at LPA1 receptor in conscious rat assessed as decrease in intraurethral pressure at 30 mg/kg, po. It is filed as functional, organism-based. The procedure, abridged:
as §4

In data set [17] the test system is Rattus norvegicus. The data set can be described thus: Toxicity in conscious rat assessed as reduction in mean blood pressure at 30 mg/kg, po. It is filed as organism-based. The settings on record: in vivo. An outline of the steps: as §4
Data set [18] can be described thus: Total clearance in rat at 3 mg/kg, iv. It is filed as ADME, organism-based. Conditions: in vivo.
A short description of data set [19]: Half life in rat at 3 mg/kg, iv. The settings on record: in vivo. It is filed as ADME, organism-based.

In brackets after ≈: the same amount, converted by molar mass. Activity calls are given as the source filed them.

Lysophosphatidic acid receptor 2, sequence (Q9HBW0 whole entry): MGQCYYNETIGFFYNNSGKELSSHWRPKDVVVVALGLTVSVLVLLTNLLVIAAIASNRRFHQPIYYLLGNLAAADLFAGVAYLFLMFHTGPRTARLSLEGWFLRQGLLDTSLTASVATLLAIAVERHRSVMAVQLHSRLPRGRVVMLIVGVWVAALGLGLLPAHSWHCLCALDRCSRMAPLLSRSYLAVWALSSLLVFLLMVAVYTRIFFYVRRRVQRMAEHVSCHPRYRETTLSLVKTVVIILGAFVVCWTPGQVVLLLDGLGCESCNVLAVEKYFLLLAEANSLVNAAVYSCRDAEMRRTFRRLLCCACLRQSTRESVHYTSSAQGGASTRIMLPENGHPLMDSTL
T1 sequence (Q92633 whole entry): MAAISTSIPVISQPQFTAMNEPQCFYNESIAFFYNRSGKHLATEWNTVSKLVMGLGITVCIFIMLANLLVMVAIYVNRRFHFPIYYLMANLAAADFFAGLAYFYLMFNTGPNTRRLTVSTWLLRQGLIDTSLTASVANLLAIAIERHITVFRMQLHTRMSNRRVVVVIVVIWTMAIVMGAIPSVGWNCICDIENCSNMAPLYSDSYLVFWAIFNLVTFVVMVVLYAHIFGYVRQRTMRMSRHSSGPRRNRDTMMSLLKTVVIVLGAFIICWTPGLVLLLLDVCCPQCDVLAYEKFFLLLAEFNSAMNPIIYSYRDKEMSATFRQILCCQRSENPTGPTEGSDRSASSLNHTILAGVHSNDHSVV

As usually defined, the IC50 is the concentration at which inhibition is half-maximal. As for `COc1cccc(C(=O)N(CCCc2ccccc2)Cc2ccc(-c3ccccc3C(=O)O)cc2)c1`, the IC50 in data set [1] amounted to 1300 nM. On to `COc1cc(OC)cc(C(=O)N(CCCc2ccccc2)Cc2ccc(Oc3cccc(C(=O)O)c3)cc2)c1`, for which the IC50 in data set [1] came out at 140 nM. For `COc1cc(C(=O)N(CCCc2ccccc2F)Cc2ccc(CC(=O)O)cc2)cc(OC)c1C`, in data set [1], the IC50 turned out to be 220 nM. The same measure, in the same setting: to `COc1cc(C(=O)N(CCCOc2cccc(C(=O)O)c2)CCCc2ccccc2)cc(OC)c1C` belongs 680 nM.

Turning to `COc1cc(C(=O)N(CCCc2ccccc2)Cc2ccc(Oc3cccc(C)c3C(=O)O)cc2)cc(OC)c1C`, the IC50 in [1] came out at 100 nM. In the case of `Cc1cc(C)cc(C(=O)N(CCCc2ccccc2)Cc2ccc(-c3ccccc3C(=O)O)cc2)c1`, the IC50 in [1] worked out at 260 nM. As a reminder, the inhibition in vivo is the relative decrease from the control value, in per cent. Lower therefore signals a response near the control. A word on the solubility: it is how much of the substance goes into solution per volume. Lower therefore signals a poorly soluble substance. A word on the half-life: it is the time needed for the level to fall by half in the phase considered. A low value points to rapid decline. As for `COc1cc(C(=O)N(CCCc2ccccc2)Cc2ccc(Oc3ccc(Cl)cc3C(=O)O)cc2)cc(OC)c1C`, the IC50 was 3.5 nM in [1], 0.79 µM in data set [2] and greater than 10 µM in data set [3]. The same compound returned an inhibition in vivo at 10 mg/kg with Rattus norvegicus [4] of 53%. In addition, the solubility in data set [5] amounted to 69 µM (≈ 39.6 µg/mL). In addition, the half-life in [6] and in data set [7] was less than 15 min each time.

For the compound `COc1ccccc1C(=O)N(CCCc1ccccc1)Cc1ccc(-c2ccccc2C(=O)O)cc1`, the IC50 in data set [1] was determined as 3300 nM. On the same count and under the same terms, to `COc1cc(C(=O)N(CCCc2ccc(F)cc2)Cc2ccc(CC(=O)O)cc2)cc(OC)c1C` belongs greater than 1000 nM. On the same count and under the same terms, to `COc1cc(C(=O)N(CCCCc2ccccc2)Cc2ccc(OCC(=O)O)cc2)cc(OC)c1C` belongs 6600 nM; to `COc1cc(OC)cc(C(=O)N(CCCc2ccccc2)Cc2ccc(-c3ccccc3C(=O)O)cc2)c1`, 260 nM. Broadly, the inhibition is the drop in the measured response relative to a control, in per cent. Consider `COc1cc(OC)cc(C(=O)N(CCCc2ccccc2)Cc2ccc(Oc3ccc(C(=O)O)cc3)cc2)c1`, for which the inhibition in [8] worked out at 44%.

Take `COc1cc(OC)cc(C(=O)N(CCCc2ccccc2)Cc2ccc(-c3ccccc3CCC(=O)O)cc2)c1`: in data set [1], the IC50 was found to be 230 nM. The same measure, in the same setting: to `COc1cc(OC)cc(C(=O)N(CCCc2ccccc2)Cc2ccc(Oc3ccccc3C(=O)O)cc2)c1` belongs 89 nM. Same read-out and setting: the same measure for `Cc1cccc(C(=O)N(CCCc2ccccc2)Cc2ccc(-c3ccccc3C(=O)O)cc2)c1`: 1700 nM; for `COc1cc(C(=O)N(CCCc2cccc(F)c2)Cc2ccc(CC(=O)O)cc2)cc(OC)c1C`: 190 nM; for `O=C(O)c1ccccc1-c1ccc(CN(CCCc2ccccc2)C(=O)c2ccccc2)cc1`: 12100 nM. With `COc1cc(C(=O)N(CCCc2ccccc2)Cc2ccc(Oc3ccccc3C(=O)O)cc2)cc(OC)c1OC`, the IC50 in data set [1] was 130 nM. On the same count and under the same terms, the same measure for `COc1cc(OC)cc(C(=O)N(CCCc2ccccc2)Cc2ccc(-c3ccccc3CC(=O)O)cc2)c1`: 210 nM. The term Papp denotes the rate of passage across a membrane or cell layer, normalised by area and donor concentration. `COc1cc(C(=O)N(CCCc2ccccc2)Cc2ccc(OCC(=O)O)cc2)cc(OC)c1C`: the half-inhibitory concentration (IC50) in data set [1] is 100 nM; in data set [2], 23 µM; in data set [3] it was greater than 10 µM. Also, the inhibition in vivo at 10 mg/kg in the data set on Rattus norvegicus [4] was 44%. The solubility in [5] was 84 µM (≈ 40.1 µg/mL). For the same compound, the Papp in data set [9] amounted to 3.2 ×10⁻⁶ cm/s. The half-life in [6] worked out at 22 min; in data set [7] it was 24 min. On to `COc1cc(C(=O)N(CCc2ccccc2)Cc2ccc(OCC(=O)O)cc2)cc(OC)c1C`, for which the IC50 in data set [1] was greater than 10000 nM. The same measure, in the same setting: to `COc1cc(C(=O)N(CCCc2ccccc2)Cc2ccc(Oc3ccccc3C(=O)O)cc2)cc(OC)c1C` belongs 71 nM; to `COc1ccc(C(=O)N(CCCc2ccccc2)Cc2ccc(-c3ccccc3C(=O)O)cc2)cc1OC`, 3700 nM. On to `COc1cc(C(=O)N(CCCc2ccccc2)Cc2ccc(C(=O)O)cc2)cc(OC)c1C`, for which the IC50 in data set [1] is greater than 1000 nM.

For the compound `COc1cc(C(=O)N(CCCc2ccccc2)Cc2ccc(Oc3cc(Cl)ccc3C(=O)O)cc2)cc(OC)c1C`, in data set [1], the IC50 is 5.9 nM. For the compound `CCOc1ccccc1OCCN[C@H](C)Cc1ccc(OC)c(S(N)(=O)=O)c1` [TAMSULOSIN], the result with Rattus norvegicus [10] was Active. Further, in the data set with Rattus norvegicus [11], the Activity result is reported as “Toxic”. On to `COc1cc(C(=O)N(CCCc2ccccc2)Cc2ccc(-c3ccccc3C(=O)O)cc2)cc(OC)c1OC`, for which the half-inhibitory concentration (IC50) in [1] turned out to be 390 nM. Usually clearance stands for a measure of how efficiently the substance is removed, as volume per time. High values mean efficient removal, low ones inefficient removal. `COc1cc(C(=O)N(CCCc2ccccc2)Cc2ccc(CC(=O)O)cc2)cc(OC)c1C`: the results for the IC50 in data set [1], in data set [2] and in data set [3] were 160 nM, 8.6 µM and greater than 10 µM, respectively. Moreover, the inhibition in vivo at 3 mg/kg in the data set on Rattus norvegicus [12] was found to be 62%. Further, the inhibition in vivo at 10 mg/kg with Rattus norvegicus [4] was found to be 88%. In addition, the solubility in data set [5] came to 73 µM (≈ 33.7 µg/mL). The Papp in [9] is 15.9 ×10⁻⁶ cm/s. The half-life in data set [6] was 28 min; in data set [7], 29 min; in data set [19], 18 min. The inhibition result in the data set with Rattus norvegicus [13] is “Dose-dependent effect”. In the data set with Rattus norvegicus [13] (read-out: ID50 (the source's name)), the ED50 was determined as 11.6 mg/kg. Besides, the inhibition entry in the data set on Rattus norvegicus [14], in the data set with Rattus norvegicus [15] and in the data set with Rattus norvegicus [16] was “Active” each time. Further, the Activity result in the data set on Rattus norvegicus [17] is reported as “Non-Toxic”. Further, the outcome in the data set with Rattus norvegicus [10] was Active. This compound also gave a clearance in data set [18] of 15.9 mL/min/kg. Consider `O=C(O)c1ccccc1-c1ccc(CN(CCCc2ccccc2)C(=O)c2cccc(F)c2)cc1`, for which, in data set [1], the IC50 is 5500 nM. In the case of `COc1cc(C(=O)N(C/C=C/c2ccccc2)Cc2ccc(CC(=O)O)cc2)cc(OC)c1C`, the IC50 in data set [1] was greater than 1000 nM. On the same count and under the same terms, the same measure for `COc1cc(C(=O)N(CCCc2ccccc2)Cc2ccc(Oc3ccc(C)cc3C(=O)O)cc2)cc(OC)c1C`: 42 nM; for `COc1ccc(C(=O)N(CCCc2ccccc2)Cc2ccc(-c3ccccc3C(=O)O)cc2)cc1`: 4400 nM; for `COc1cc(C(=O)N(CCCc2ccccc2)Cc2ccc(Oc3cc(C)ccc3C(=O)O)cc2)cc(OC)c1C`: 15 nM. The same measure, in the same setting: the same measure for `COc1cc(C(=O)N(CCCc2ccccc2)Cc2ccc(Oc3c(C)cccc3C(=O)O)cc2)cc(OC)c1C`: 140 nM.
